In ChEMBL document CHEMBL4732072, “Synthesis of 17β-hydroxysteroid dehydrogenase type 10 steroidal inhibitors: Selectivity, metabolic stability and enhanced potency” (Eur J Med Chem, 2021):

Key:
[1] = target: T1, 17-beta-hydroxysteroid dehydrogenase type 3 (Homo sapiens, UniProt P37058); test: Inhibition of human 17-beta-HSD3 expressed in LNCaP cells assessed as reduction in […]-3,17-dione to [14C]-testosterone at 3 uM incubated for 1 hr by thin layer chromatography; type: cell-based
T1 sequence (P37058 whole entry): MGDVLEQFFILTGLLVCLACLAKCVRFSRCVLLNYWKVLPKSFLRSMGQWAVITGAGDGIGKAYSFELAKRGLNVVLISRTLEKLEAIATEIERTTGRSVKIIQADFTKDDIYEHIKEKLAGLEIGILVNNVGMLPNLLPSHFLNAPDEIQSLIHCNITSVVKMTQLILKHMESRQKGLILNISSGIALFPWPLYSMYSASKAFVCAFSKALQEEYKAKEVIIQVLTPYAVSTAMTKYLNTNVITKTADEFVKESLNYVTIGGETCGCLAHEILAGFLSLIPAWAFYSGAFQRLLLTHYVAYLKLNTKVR
Outline: (§1)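 LNCaP cells overexpressing 17β-HSD3 were plated at 10^4 per well in medium without hygromycin for 2 days. 15 nM [14C]-4-androstene-3,17-dione plus inhibitor was then added (final DMSO 0.05%) for 1 h at 37°C. Steroids were Et2O-extracted and separated by silica TLC (toluene/acetone 4:1). % inhibition was taken from radioactivity-based % transformation versus a blank control.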

HEK293 [2] = test: Inhibition of human 17-beta-HSD10 expressed in HEK293 cells assessed as reduction in oxidation of [14C]-estradiol to [14C]-estrone at 3 uM incubated for 40 hrs by thin layer chromatography; type: cell-based
Outline: (§2)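 Stably transfected HEK-293 cells expressing human 17β-HSD10 (G418-selected) were seeded at 2.5 x 10^5 per well for 24 h. Inhibitor was added from a DMSO stock (final DMSO 0.5%) with E2/[14C]-E2 (9:1, final 1 µM) for 40 h at 37°C. Steroids were Et2O-extracted, TLC-separated and quantified by radioactivity. % inhibition was taken from blank-corrected % transformation, run in triplicate.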

[3] = Metabolic stability in human liver microsomes assessed as compound remaining at 1 uM incubated for 1 hr in presence of NADPH by HPLC-MS analysis; type: ADME, Microsome; conditions: read-out: Stabilty
Outline: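 Human liver microsomes (40 µg) were incubated with compound for 1 h at 37°C, with or without 10 mM NADPH, in 50 mM Tris with 10 mM MgCl2. The reaction was quenched with MeOH and centrifuged, and supernatants from 2 assays were pooled. Analysis was by HPLC-MS with UV at 190 nm. Remaining % = peak area with NADPH / area without NADPH x 100, from two experiments in duplicate.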

[4] = target: T1, 17-beta-hydroxysteroid dehydrogenase type 3; test: Inhibition of human 17-beta-HSD3 expressed in LNCaP cells assessed as reduction in […]-3,17-dione to [14C]-testosterone at 0.3 uM incubated for 1 hr by thin layer chromatography; type: cell-based; outline: as §1
HEK293 [5] = test: Inhibition of human 17-beta-HSD10 expressed in HEK293 cells assessed as reduction in oxidation of [14C]-estradiol to [14C]-estrone at 0.3 uM incubated for 40 hrs by thin layer chromatography; type: cell-based; outline: as §2
HEK293 [6] = test: Potency index, ratio of (3R,5S,8R,9S,10S,13S,14S)-3-hydroxy-3-((4-(3-methoxybenzyl)piperazin-1-yl)methyl)-10,13-dimethyltetradecahydro-1H-cyclopenta[a]phenanthren-17(2H)-one IC50 to compound IC50 for inhibition of human 17-beta-HSD10 expressed in HEK-293 cells; type: cell-based
[7] = Inhibition of human 17-beta-HSD10 expressed in HEK293 cells assessed as reduction in oxidation of [14C]-estradiol to [14C]-estrone incubated for 40 hrs by thin layer chromatography; type: cell-based
Outline: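 The same HEK-293[17β-HSD10] cell assay was used: 2.5 x 10^5 cells, 0.5% final DMSO, 1 µM E2/[14C]-E2 (9:1) for 40 h at 37°C, with Et2O extraction, TLC and radioactivity quantification. Inhibitor was tested from 0.01 to 5 µM in triplicate. IC50 was calculated from the inhibition curves.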

Row | Compound | inhibition at 3 µM [1] | inhibition (HEK293 [2]) | remaining at 1 h, 1 µM [3] | inhibition at 0.3 µM [4] | inhibition (HEK293 [5]) | Ratio IC50 (HEK293 [6]) | IC50 [7]
1 | COc1cccc(CN2CCN(C[C@@]3(O)CC[C@@]4(C)[C@@H](CC[C@@H]5[C@@H]4CC[C@]4(C)[C@H](O)CC[C@@H]54)C3)CC2)c1 | 3.8% | 36.9% | 70.6% | 5.2% | 13.5% | – | –
2 | Cc1cc(C)cc(C(=O)N2CCN(C[C@@]3(O)CC[C@@]4(C)[C@@H](CC[C@@H]5[C@@H]4CC[C@]4(C)C(=O)CC[C@@H]54)C3)CC2)c1 | – | – | – | – | – | 1.1 | 2.05 µM
3 | C[C@]12CC[C@](O)(CN3CCN(C(=O)c4ccc(-c5ccccc5)cc4)CC3)C[C@@H]1CC[C@@H]1[C@@H]2CC[C@]2(C)C(=O)CC[C@@H]12 | – | – | – | – | – | 0.87 | 2.6 µM
4 | CC(=O)c1cccc(C(=O)N2CCN(C[C@@]3(O)CC[C@@]4(C)[C@@H](CC[C@@H]5[C@@H]4CC[C@]4(C)C(=O)CC[C@@H]54)C3)CC2)c1 | – | – | – | – | – | 0.98 | 2.3 µM
5 | CN(C)S(=O)(=O)c1ccc(NC(=S)N2CCN(C[C@@]3(O)CC[C@@]4(C)[C@@H](CC[C@@H]5[C@@H]4CC[C@]4(C)C(=O)CC[C@@H]54)C3)CC2)cc1 | – | – | – | – | – | 2.11 | 1.07 µM
6 | C[C@]12CC[C@](O)(CN3CCN(C(=S)NCc4cccc(C(F)(F)F)c4)CC3)C[C@@H]1CC[C@@H]1[C@@H]2CC[C@]2(C)C(=O)CC[C@@H]12 | – | – | – | – | – | 1.6 | 1.41 µM
7 | COc1cc(CN2CCN(C[C@@]3(O)CC[C@@]4(C)[C@@H](CC[C@@H]5[C@@H]4CC[C@]4(C)[C@H](O)CC[C@@H]54)C3)CC2)ccc1C(F)(F)F | – | – | – | – | – | 2.4 | 0.95 µM
8 | COc1cccc(CN2CCN(C[C@@]3(O)CC[C@@]4(C)[C@@H](CC[C@@H]5[C@@H]4CC[C@@]4(C)[C@H]5CC[C@]4(C)O)C3)CC2)c1 | 20.6% | 41.9% | 21.8% | 2% | 20.5% | – | –
9 | COc1cccc(CN2CCN(C[C@@]3(O)CC[C@@]4(C)[C@@H](CC[C@@H]5[C@@H]4CC[C@]4(C)[C@@H](O)CC[C@@H]54)C3)CC2)c1 | 48.7% | 42.4% | 67.2% | 5% | 8.5% | – | –
10 | COc1cc(CN2CCN(C[C@@]3(O)CC[C@@]4(C)[C@@H](CC[C@@H]5[C@@H]4CC[C@]4(C)C(=O)CC[C@@H]54)C3)CC2)ccc1C | – | – | – | – | – | 5.38 | 0.42 µM
11 | C[C@]12CC[C@](O)(CN3CCN(C(=O)c4ccc(C(=O)c5ccccc5)cc4)CC3)C[C@@H]1CC[C@@H]1[C@@H]2CC[C@]2(C)C(=O)CC[C@@H]12 | – | – | – | – | – | 0.79 | 2.85 µM
12 | C#C[C@]1(O)CC[C@H]2[C@@H]3CC[C@H]4C[C@@](O)(CN5CCN(Cc6cccc(OC)c6)CC5)CC[C@]4(C)[C@H]3CC[C@@]21C | 4% | 45.8% | 45.5% | 2% | 22.4% | – | –
13 | C#C[C@]1(O)CC[C@H]2[C@@H]3CC[C@H]4C[C@@](O)(CN5CCN(Cc6ccc(C(F)(F)F)c(OC)c6)CC5)CC[C@]4(C)[C@H]3CC[C@@]21C | – | – | – | – | – | 1.8 | 1.26 µM
14 | COc1cc(C)ccc1CN1CCN(C[C@@]2(O)CC[C@@]3(C)[C@@H](CC[C@@H]4[C@@H]3CC[C@]3(C)C(=O)CC[C@@H]43)C2)CC1 | – | – | – | – | – | 0.75 | 3 µM
15 | C[C@]12CC[C@](O)(CN3CCN(Cc4cnc5ccccc5c4)CC3)C[C@@H]1CC[C@@H]1[C@@H]2CC[C@]2(C)C(=O)CC[C@@H]12 | – | – | – | – | – | 2.33 | 0.97 µM
16 | COc1cccc(CN2CCN(C[C@@]3(O)CC[C@@]4(C)[C@@H](CC[C@@H]5[C@@H]4CC[C@]4(C)C(=O)C(C)(C)C[C@@H]54)C3)CC2)c1 | 51.9% | 27.9% | 54.5% | 12.4% | 10.8% | – | –
17 | CCN(C)S(=O)(=O)N1CCN(C[C@@]2(O)CC[C@@]3(C)[C@@H](CC[C@@H]4[C@@H]3CC[C@]3(C)C(=O)CC[C@@H]43)C2)CC1 | – | – | – | – | – | 1.44 | 1.57 µM
18 | COc1cccc(CN2CCN(C[C@@]3(O)CC[C@@]4(C)[C@@H](CC[C@@H]5[C@@H]4CC[C@]4(C)C(=O)CC[C@@H]54)C3)CC2)c1 | 84.4% | 70.4% | 28% | 30.2% | 40.7% | – | 2.26 µM
19 | COc1cccc(CN2CCN(C[C@@]3(O)CC[C@@]4(C)[C@@H](CC[C@@H]5[C@@H]4CC[C@@]4(C)[C@H]5CCC4(F)F)C3)CC2)c1 | -0.5% | 40.8% | 34.1% | 1.1% | 5.5% | – | –
20 | C[C@]12CC[C@](O)(CN3CCN(C(=O)c4ccc(C#N)cc4)CC3)C[C@@H]1CC[C@@H]1[C@@H]2CC[C@]2(C)C(=O)CC[C@@H]12 | – | – | – | – | – | 1.36 | 1.66 µM
21 | COc1cc(CN2CCN(C[C@@]3(O)CC[C@@]4(C)[C@@H](CC[C@@H]5[C@@H]4CC[C@]4(C)C(=O)CC[C@@H]54)C3)CC2)ccc1C(F)(F)F | – | – | – | – | – | 16.1 | 0.14 µM
